Laboratory results taken from ChEMBL document CHEMBL4622992, “New Polyaminoisoprenyl Antibiotics Enhancers against Two Multidrug-Resistant Gram-Negative Bacteria from Enterobacter and Salmonella Species” (J Med Chem, 2020).
Where a SMILES comes first, the peptide text is derived from it. Bridges are numbered along the chain shown (N, C = ends). [ ]: non-standard residue; d: D form. The star is where a group is joined. X1 = CC[C@H](C)CCCCC(=O)*; βNA = c1ccc2cc(N*)ccc2c1; Dab = NCC[C@H](N)C(=O)O

What was measured:
[1] = system: Salmonella typhimurium; assay: Potentiation of chloramphenicol-induced antibacterial activity against Salmonella enterica subsp. enterica serovar Typhimurium BN10055 assessed as ratio of the chloramphenicol alone MIC to […] in presence of MIC/4 level of compound incubated for 18 hrs; assay type: functional
In short: (§1)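 Broth microdilution in MH broth, 10^5 CFU inoculum, two-fold antibiotic dilutions, with or without compound at MIC/4. MIC is the lowest concentration with no visible growth after 18 h at 37°C. Gain is antibiotic MIC alone divided by MIC with compound. MICs repeated in at least three independent experiments; up to 5% DMSO.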

[2] = system: Salmonella typhimurium; assay: Potentiation of doxycycline-induced antibacterial activity against Salmonella enterica subsp. enterica serovar Typhimurium BN10055 assessed as ratio of the doxycycline alone MIC to doxycycline MIC in presence of MIC/4 level of compound incubated for 18 hrs; assay type: functional; in short: as §1
[3] = system: Klebsiella aerogenes; assay: Potentiation of nalidixic acid-induced antibacterial activity against Enterobacter aerogenes Ea289 assessed as ratio of the nalidixic acid alone MIC to nalidixic acid MIC in presence of MIC/4 level of compound incubated for 18 hrs
[4] = system: Klebsiella aerogenes; assay: Potentiation of erythromycin-induced antibacterial activity against Enterobacter aerogenes Ea289 assessed as ratio of the erythromycin alone MIC to erythromycin MIC in presence of MIC/4 level of compound incubated for 18 hrs
[5] = system: Klebsiella aerogenes; assay: Potentiation of doxycycline-induced antibacterial activity against Enterobacter aerogenes Ea289 assessed as ratio of the doxycycline alone MIC to doxycycline MIC in presence of MIC/4 level of compound incubated for 18 hrs; assay type: functional; in short: as §1
[6] = system: Klebsiella aerogenes; assay: Potentiation of chloramphenicol-induced antibacterial activity against Enterobacter aerogenes Ea289 assessed as ratio of the chloramphenicol alone MIC to […] in presence of MIC/4 level of compound incubated for 18 hrs; assay type: functional; in short: as §1
[7] = system: Salmonella typhimurium; assay: Potentiation of nalidixic acid-induced antibacterial activity against Salmonella enterica subsp. enterica serovar Typhimurium BN10055 assessed as ratio of the nalidixic acid alone MIC to […] in presence of MIC/4 level of compound incubated for 18 hrs; assay type: functional; in short: as §1
[8] = system: Salmonella typhimurium; assay: Potentiation of erythromycin-induced antibacterial activity against Salmonella enterica subsp. enterica serovar Typhimurium BN10055 assessed as ratio of the erythromycin alone MIC to erythromycin MIC in presence of MIC/4 level of compound incubated for 18 hrs; assay type: functional; in short: as §1
[9] = Toxicity in CHO cells assessed as reduction in cell viability incubated for 24 hrs by WST1 assay; assay type: cell-based; settings: Chinese hamster (Cricetulus griseus)
In short: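 CHO-K1 cells in McCoy's 5A with 10% FCS, exposed in triplicate to 30–1200 μM compound for 24 h at 37°C. After PBS washes, 30 min in medium with 10% WST-1; absorbance at 450 nm. IC50 is the concentration giving 50% loss of viable cells.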

[10] = Toxicity index, ratio of IC50 for toxicity in CHO cells to concentration of test compound causing at least 8 times decrease of MIC of almost 3 antibiotics (chloramphenicol/nalidixic acid/doxycycline/erythromycin ) against Enterobacter aerogenes Ea289; assay type: cell-based; settings: hamster, pooled result: one value given for 2 cell lines, strains, targets or settings
[11] = system: Klebsiella aerogenes; assay: Potentiation of chloramphenicol-induced antibacterial activity against Enterobacter aerogenes Ea289 assessed as efficiency index by measuring sum of gain factor for each test compound reported for chloramphenicol/nalidixic acid/doxycycline/erythromycin and divided by concentration of test compound; assay type: functional; settings: pooled result: one value given for 2 cell lines, strains, targets or settings
In short: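 Gain factors (antibiotic MIC alone / MIC with compound at MIC/4; broth dilution, 18 h, 37°C) for erythromycin, doxycycline, nalidixic acid and chloramphenicol are summed, then divided by the compound concentration used in the assay.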

[12] = system: Klebsiella aerogenes; assay: Inhibition of AcrAB-TolC in Enterobacter aerogenes Ea289 assessed as retention of 1,2'diNA dye within bacterial membranes at 100 uM relative to control; design: scale not given: the % may be the effect or the level left
In short: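 Stationary-phase cells at OD600 0.25 in potassium phosphate buffer pH 7.0 with CCCP 5 µM, loaded overnight with 1,2'-diNA 32 µM at 37°C, washed, compound added at 100 µM. Glucose 50 mM added at 300 s to energize efflux. Fluorescence (ex 370/em 420 nm) read every 30 s at 37°C; PAβN 100 µM as reference.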

[13] = system: Klebsiella aerogenes; assay: Induction of cell transmembrane potential disruption in Enterobacter aerogenes Ea289 assessed as membrane potential by measuring fluorescence level at 100 uM by [DiSC3(5)] based assay (reference value: 0.2%)

| Structure (SMILES) | Ratio [1] | Ratio [2] | Ratio [3] | Ratio [4] | Ratio [5] | Ratio [6] | Ratio [7] | Ratio [8] | IC50 at 24 h [9] | selectivity ratio [10] | Activity_index [11] | Activity [12] | Activity [13] |
| --- | --- | --- | --- | --- | --- | --- | --- | --- | --- | --- | --- | --- | --- |
| CC(C)=CCC/C(C)=C\CCC(C)=CCNCCCN1CCCC1 | 16 | 32 | 16 | 64 | 32 | 16 | 128 | 16 | 85.3 µM |  |  |  |  |
| CC(C)=CCCC(C)=CCNCCCN(C)CCCN | 16 | 16 | 8 | 32 | 16 | 16 | 32 |  | > 150 µM | 0.06 | 0.01 |  |  |
| N=C(N)NCCC[C@H](NC(=O)[C@@H](N)Cc1ccccc1)C(=O)Nc1ccc2ccccc2c1 [PABETAN] (H-Phe-Arg-βNA) | 8 | 16 | 8 | 8 | 16 | 16 | 64 | 8 |  |  |  | 25% |  |
| CC(C)=CCC/C(C)=C\CCC(C)=CCNCCCOCCCCOCCCN | 4 | 8 | 2 | 2 | 8 | 4 | 16 | 4 | > 150 µM |  |  |  |  |
| CC(C)=CCCC(C)=CCNCCCN | 8 | 16 | 8 | 32 | 16 | 8 | 32 |  | > 150 µM |  |  |  |  |
| CC[C@H](C)CCCCC(=O)N[C@@H](CCN)C(=O)N[C@H](C(=O)N[C@@H](CCN)C(=O)N[C@H]1CCNC(=O)[C@H]([C@@H](C)O)NC(=O)[C@H](CCN)NC(=O)[C@H](CCN)NC(=O)[C@H](CC(C)C)NC(=O)[C@@H](Cc2ccccc2)NC(=O)[C@H](CCN)NC1=O)[C@@H](C)O (X1-[Dab]T[Dab][Dab][Dab][dF]L[Dab][Dab]T; lactam 4-C) |  |  |  |  |  |  |  |  |  |  |  |  | 14% |
| CC(C)=CCCC(C)=CCNCCN | 8 | 16 | 4 | 4 | 32 | 4 | 16 | 1 | 36.2 µM |  |  |  |  |
| CC(C)=CCC/C(C)=C\CCC(C)=CCNCCNCCNCCNCCN | 8 | 4 | 16 | 8 | 32 | 8 | 16 | 1 | 43.5 µM | 5.37 | 1.49 |  |  |
| CC(C)=CCC/C(C)=C\CCC(C)=CCNCCCN(CCCN)CCCN | 16 | 8 | 16 | 4 | 16 | 32 | 128 | 1 | > 150 µM | 19.2 | 3.54 |  |  |
| CC(C)=CCC/C(C)=C\CCC(C)=CCNCCN | 8 | 32 | 8 | 128 | 8 | 4 | 64 | 32 | 32.3 µM |  |  |  |  |
| CC(C)=CCC/C(C)=C\CCC(C)=CCNCCCN(C)CCCN | 16 | 64 | 32 | 128 | 64 | 8 | 128 | 8 | 10.5 µM | 1.34 | 7.17 |  |  |
| CC(C)=CCCC(C)=CCNCCCN1CCCC1=O | 1 | 1 | 1 | 2 | 2 | 1 | 1 | 1 | > 150 µM |  |  |  |  |
| CC(C)=CCC/C(C)=C\CCC(C)=CCNCCCN | 32 | 32 | 16 | 256 | 64 | 16 | 128 | 64 | 32.1 µM |  |  |  |  |
| CC(C)=CCC/C(C)=C\CCC(C)=CCNCCCNCCCCNCCCN | 32 | 8 | 32 | 8 | 16 | 16 | 64 |  | 143 µM | 9.15 | 1.61 |  |  |
| CC(C)=CCCC(C)=CCNCCCN1CCCC1 | 2 | 2 | 2 | 1 | 2 | 1 | 4 | 1 | > 150 µM |  |  |  |  |
| CC(C)=CCC/C(C)=C\CCC(C)=CCNCCCNCCCN | 8 | 32 | 8 | 64 | 32 | 8 | 64 | 8 | 30.2 µM | 3.86 | 3.58 |  |  |
| CC(C)=CCC/C(C)=C\CCC(C)=CCNCCCN1CCOCC1 | 8 | 16 | 8 | 16 | 32 | 8 | 32 | 4 | 57.6 µM |  |  |  |  |
| CC(C)=CCC/C(C)=C\CCC(C)=CCNCCCCN | 8 | 16 | 16 | 256 | 64 | 16 | 64 | 4 | 18.1 µM |  |  |  |  |
| CC(C)=CCCC(C)=CCNCCCN1CCOCC1 | 2 | 2 | 1 | 1 | 2 | 1 | 1 | 1 | > 150 µM |  |  |  |  |
| CC(C)=CCC/C(C)=C\CCC(C)=CCNCCCN1CCN(CCCN)CC1 | 8 | 32 | 32 | 128 | 128 | 8 | 64 | 4 | 33.8 µM |  |  |  |  |
| CCN(CC)CCCNCCCNCC=C(C)CCC=C(C)C | 16 | 32 | 8 | 32 | 32 | 16 | 64 | 8 | 30.9 µM | 1.98 | 1.66 |  |  |
| CC(C)=CCCC(C)=CCNCCCNCCCCNCCCN | 16 | 16 | 16 | 4 | 16 | 8 | 64 | 2 | > 150 µM | 4.8 | 0.57 |  |  |
| CC(C)=CCC/C(C)=C\CCC(C)=CCNCCCCCN | 8 | 16 | 8 | 32 | 64 | 16 | 16 | 2 | 38.4 µM |  |  |  |  |
